Reference: ChEMBL document CHEMBL1124463, “Retinobenzoic acids. 3. Structure-activity relationships of retinoidal azobenzene-4-carboxylic acids and stilbene-4-carboxylic acids” (1989)
Active and inactive are the calls of the source. No cut-off for these calls is given here.

What was measured:
[1] = test system: HL-60; assay: The ability to induce differentiation of human promyelocytic leukemia HL-60 cell line to mature granulocyte was determined in a NBT reduction assay; IA= Inactive; type: functional, cell-based
Outline: (§1)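 HL-60 cells in RPMI1640 with 5% FCS, ethanol stocks at 0.2 mM, final ethanol <0.5%, seeded at ~8 × 10^4 cells/mL and exposed 4 days across 5 orders of concentration. Cells were then incubated 20 min at 37 °C with an equal volume of PBS containing 0.2% NBT and 200 ng/mL TPA. Formazan-positive cells were counted (≥200 cells). ED50 from NBT data; ≥3 repeats.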

[2] = test system: HL-60; assay: The ability to induce differentiation of human promyelocytic leukemia HL-60 cell line to mature granulocyte; type: functional; conditions: read-out: ED50 (the source's name); outline: as §1
[3] = test system: HL-60; assay: The ability to induce differentiation of HL-60 cells relative to that of retinoic acid; type: functional, Homo sapiens
Outline: (§2)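 HL-60 cells from suspension culture in RPMI1640 with 5% FCS and antibiotics, 37 °C, 5% CO2. Compounds were dissolved in ethanol at 0.2 mM (stock), with final ethanol below 0.5%, and added to cells seeded at about 8 × 10^4 cells/mL for 4 days. Retinoic acid was run concurrently. Value is the ED50 ratio of retinoic acid to compound, with ED50 taken from NBT-reduction data.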

[4] = test system: HL-60; assay: The ability to induce differentiation of human promyelocytic leukemia HL-60 cell line to mature granulocyte was determined in a NBT reduction assay; IA= Inactive at >10e-6; type: functional, cell-based; outline: as §1
[5] = test system: HL-60; assay: Activity to differentiate HL-60 cells relative to that of retinoic acid; type: functional, Homo sapiens; outline: as §2
[6] = test system: HL-60; assay: The ability to induce differentiation of human promyelocytic leukemia HL-60 cell line to mature granulocyte was determined in a NBT reduction assay; NA means inactive.; type: functional, cell-based; outline: as §1
[7] = test system: HL-60; assay: The ability to induce differentiation of human promyelocytic leukemia HL-60 cell line to mature granulocyte was determined in a NBT reduction assay; Maximum cellular response to compound is less than half of that of retinoic acid.; type: functional; conditions: read-out: ED50 (the source's name); outline: as §1

Compound | EC50 [2] | Relative activity [3] | other results
CC(C)(C)c1ccc(/C=C/c2ccc(C(=O)O)cc2)cc1 |  |  | ED50 [1]: inactive
CCc1ccc(C2(C)OC2c2ccc(C(=O)O)cc2)cc1CC (stereo unspecified) |  |  | ED50 [1]: inactive
CC1(C)CCC(C)(C)c2cc3oc(-c4ccc(C(=O)O)cc4)cc3cc21 | 1.3 nM | 120 | 
CC(C)(C)c1cccc(/C=C/c2ccc(C(=O)O)cc2)c1 |  | 13 | 
CC1(C)CCC(C)(C)c2cc(/N=N/c3ccc(C(=O)O)cc3)ccc21 |  | 130 | 
CC(C)c1ccc(C(C)C)c(/N=N/c2ccc(C(=O)O)cc2)c1 |  |  | ED50 [1]: inactive
Cc1cccc(/N=N/c2ccc(C(=O)O)cc2)c1 |  |  | ED50 [1]: inactive
CC1(C)CCC(C)(C)c2cc(/C(=C/c3ccc(C(=O)O)cc3)C(F)(F)F)ccc21 | 31 nM | 5.7 | 
CCc1cccc(/N=N/c2ccc(C(=O)O)cc2)c1 |  | <0.1 | ED50 [4]: inactive
CC1(C)CCC(C)(C)c2cc(C(=O)C(=O)c3ccc(C(=O)O)cc3)ccc21 | 140 nM | 3.9 | 
O=C(O)c1ccc(/C=C/c2ccccc2)cc1 |  |  | ED50 [6]: inactive
C/C(=C\c1ccc(C(=O)O)cc1)c1ccc(C)c(C)c1 |  |  | ED50 [1]: inactive
CC1(C)CCC(C)(C)c2cc3c(cc21)C=C(c1ccc(C(=O)O)cc1)C3 |  |  | EC50 [7]: 6.6 nM
CC1=C(/C=C/C(C)=C/C=C/C(C)=C/C(=O)O)C(C)(C)CCC1 [TRETINOIN] | 2.4 nM | 100 | 
CC1(C)CCC(C)(C)c2cc3c(cc21)CC/C3=C\c1ccc(C(=O)O)cc1 | 0.2 nM | 570 | 
C/C(=C\c1ccc(C(=O)O)cc1)c1ccc(C(C)(C)C)cc1 |  |  | ED50 [1]: inactive
CC(C)c1ccccc1/N=N/c1ccc(C(=O)O)cc1 |  |  | ED50 [1]: inactive
O=C(O)c1ccc(/N=N/c2ccccc2)cc1 |  |  | ED50 [1]: inactive

Continued, in another order:

EC50 [2] | Compound | Relative activity [3] | other results
0.5 nM | CC1(C)CCC(C)(C)c2cc(/C=C/c3ccc(C(=O)O)cc3)ccc21 | 260 | 
400 nM | CC(C)(C)c1cccc(/N=N/c2ccc(C(=O)O)cc2)c1 | 0.36 | 
130 nM | CC1(C)CCOc2ccc(/N=N/c3ccc(C(=O)O)cc3)cc21 | 3.5 | 
> 10000 nM | CC(C)c1ccc(/N=N/c2ccc(C(=O)O)cc2)c(C(C)C)c1 | <0.1 | 
410 nM | CC(C)c1cc(/N=N/c2ccc(C(=O)O)cc2)cc(C(C)C)c1 | 0.22 | 
4.3 nM | CC1(C)CCC(C)(C)c2cc(C3OC3c3ccc(C(=O)O)cc3)ccc21 (stereo unspecified) | 22 | 
130 nM | CC1(C)CCC(C)(C)c2cc(CCc3ccc(C(=O)O)cc3)ccc21 | 2.7 | 
130 nM | CC1(C)CCC(C)(C)c2cc(C3(C)OC3c3ccc(C(=O)O)cc3)ccc21 (stereo unspecified) | 0.65 | 
2.5 nM | C/C(=C\c1ccc(C(=O)O)cc1)c1ccc2c(c1)C(C)(C)CCC2(C)C | 90 | 
130 nM | O=C(O)c1ccc(/N=N/c2cccc(C3CCCCC3)c2)cc1 | 0.68 | 
> 1000 nM | CC(C)(C)c1cccc(C2OC2c2ccc(C(=O)O)cc2)c1 (stereo unspecified) | < 0.01 | 
87 nM | CCc1ccc(/C(C)=C/c2ccc(C(=O)O)cc2)cc1CC | 2.2 | 
> 10000 nM | CC(C)c1ccc(/N=N/c2ccc(C(=O)O)cc2)cc1 | <0.1 | 
380 nM | CC(C)c1cccc(/N=N/c2ccc(C(=O)O)cc2)c1 | 0.29 | 
> 1000 nM | CC(C)(C)c1ccc(C2OC2c2ccc(C(=O)O)cc2)cc1 (stereo unspecified) | < 0.01 | 
13 nM | C/C(=C\c1ccc(C(=O)O)cc1)c1ccc(C(C)C)c(C(C)C)c1 |  | Relative activity [5]: 15
2.3 nM | CC(C)c1ccc(/N=N/c2ccc(C(=O)O)cc2)cc1C(C)C | 39 | 
0.25 nM | CC1(C)CCC(C)(C)c2cc(/N=[N+](\[O-])c3ccc(C(=O)O)cc3)ccc21 | 1960 | 
> 10000 nM | O=C(O)c1ccc(/N=N/c2cccc(-c3ccccc3)c2)cc1 | <0.1 | 
210 nM | CC1(C)CCSc2ccc(/N=N/c3ccc(C(=O)O)cc3)cc21 | 2.1 | 
220 nM | CCc1ccc(/N=N/c2ccc(C(=O)O)cc2)cc1CC | 0.53 | 
